Source: ChEMBL document CHEMBL4321878, “Stereoselective Activity of 1-Propargyl-4-styrylpiperidine-like Analogues That Can Discriminate between Monoamine Oxidase Isoforms A and B” (J Med Chem, 2020)
The source made the active and inactive calls. The calls are words filed in the database; no cut-off is given here.

Assays:
[1] = Solubility of the compound in pH 7.4 sodium phosphate buffer at >100 uM; format: physicochemical
SH-SY5Y [2] = test: Cytotoxicity against human SH-SY5Y cells assessed as reduction in cell viability at 5 to 10 uM measured after 24 hrs by MTS assay; format: cell-based
Outline: (§1)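 SH-SY5Y human neuroblastoma cells grown in Advanced DMEM with 10% FBS at 37 °C, 5% CO2, and switched to serum-depleted medium before treatment. Compounds (20 mM DMSO stocks) were applied at 5, 10 or 50 μM for 24 h. Viability read by MTS assay.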

Mus musculus [3] = test: Antidepressant-like activity in Swiss mouse assessed as reduction in immobility time at 3 to 10 mg/kg, ip administered as single dose for 30 mins prior to testing measured for last 4 mins of 6 mins test by tail suspension test; format: functional, organism-based
Mus musculus [4] = test: Antianxiety activity in Swiss mouse assessed as number of total arm entries at 10 mg/kg, ip measured after 30 mins and monitored for 5 mins by elevated plus maze test; format: functional
Outline: (§2)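 Adult male Swiss mice (25–30 g), given hydrochloride salts in 0.9% saline ip 30 min before the elevated plus maze; control mice received saline, with diazepam 1 mg/kg ip as reference. Scored arm entries, open-arm parameters and time in centre. Mice were used once, randomly assigned, and scored by blinded observers between 10:00 and 14:00 h.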

[5] = Cytotoxicity against human SH-SY5Y cells assessed as cell viability at 50 uM measured after 24 hrs by MTS assay relative to control; format: cell-based; conditions: read-out: Activity; outline: as §1
Mus musculus [6] = test: Antianxiety activity in Swiss mouse assessed as proportion of time spent in centre at 10 mg/kg, ip measured after 30 mins and monitored for 5 mins by elevated plus maze test relative to control; format: functional; outline: as §2
Mus musculus [7] = test: Effect on spontaneous locomotor activity in Swiss mouse assessed as change in number of light beam crossings at 10 mg/kg, ip measured after 30 mins and monitored for 5 mins; format: ADME, organism-based; conditions: in vivo
[8] = molecular target: T1, Amine oxidase [flavin-containing] A (Homo sapiens, UniProt P21397); conditions: 20 min
T1 sequence (P21397 whole entry): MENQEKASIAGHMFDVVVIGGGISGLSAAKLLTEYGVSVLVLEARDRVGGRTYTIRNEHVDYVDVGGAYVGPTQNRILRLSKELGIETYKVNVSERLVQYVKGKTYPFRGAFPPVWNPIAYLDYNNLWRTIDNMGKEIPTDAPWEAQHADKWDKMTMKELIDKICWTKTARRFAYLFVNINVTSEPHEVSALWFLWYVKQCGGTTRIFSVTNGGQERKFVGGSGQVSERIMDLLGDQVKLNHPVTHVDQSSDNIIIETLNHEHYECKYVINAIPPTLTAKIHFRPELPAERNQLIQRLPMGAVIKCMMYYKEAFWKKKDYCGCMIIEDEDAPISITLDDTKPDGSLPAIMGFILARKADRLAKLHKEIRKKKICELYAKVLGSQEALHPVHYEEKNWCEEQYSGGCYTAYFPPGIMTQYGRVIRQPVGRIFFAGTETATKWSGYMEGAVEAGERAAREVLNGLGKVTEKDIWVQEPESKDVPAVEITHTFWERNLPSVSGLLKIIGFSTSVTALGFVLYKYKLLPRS

[9] = Apparent permeability across absorptive direction in Sprague-Dawley rat ileum at 50 uM measured after 20 mins LC-MS/MS analysis; format: ADME, tissue-based
[10] = molecular target: T1, Amine oxidase [flavin-containing] A; test: Irreversible inhibition of recombinant human MAOA expressed in Pichia pastoris at 100 uM measured immediately by UV-vis spectrophotometric analysis relative to control
SH-SY5Y [11] = test: Neuroprotective activity against 6-OHDA-induced toxicity in human SH-SY5Y cells assessed as LDH release at 5 uM pretreated for 30 mins followed by 6-OHDA challenge and measured after 24 hrs by cytotox-onetm homogeneous membrane integrity assay (reference value: 135%); format: functional
Mus musculus [12] = test: Antianxiety activity in Swiss mouse assessed as increase in open arm entries at 1 mg/kg, ip measured after 30 mins and monitored for 5 mins by elevated plus maze test relative to control; format: functional
Mus musculus [13] = test: Antianxiety activity in Swiss mouse assessed as increase in time spent in open arm entries at 1 mg/kg, ip measured after 30 mins and monitored for 5 mins by elevated plus maze test relative to control; format: functional
[14] = Photoisomerization of the compound in D2O incubated for 7 days under sunlight by NMR analysis
SH-SY5Y [15] = test: Neuroprotective activity against 6-OHDA-induced toxicity in human SH-SY5Y cells assessed as reduction in propidium iodide positive cells at 5 uM pretreated for 30 mins followed by 6-OHDA challenge and measured after 24 hrs by propidium iodide staining-based flow cytometric analysis relative to 6-OHDA; format: functional
Outline: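 SH-SY5Y cells were grown in Advanced DMEM with 10% FBS at 37 °C, 5% CO2 to 80% confluence, then switched to serum-depleted medium. Compound (5 μM, from a 20 mM DMSO stock) was added 30 min before 6-OHDA (100 μM). After 24 h, PI staining was read by flow cytometry. Runs were n ≥ 2, each in duplicate, with one-way ANOVA and Bonferroni.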

Mus musculus [16] = test: Antidepressant-like activity in Swiss mouse assessed as reduction in immobility time at 30 mg/kg, ip administered as single dose for 30 mins prior to testing measured for last 4 mins of 6 mins test by tail suspension test; format: functional, organism-based
Mus musculus [17] = test: Ex vivo inhibition of MAOB in ip dosed Swiss mouse brain homogenates measured after 30 mins using benzylamine as substrate by amplex red reagent-based horseradish peroxidase-coupled fluorescence assay; format: functional
Mus musculus [18] = test: Reversal of haloperidol-induced catalepsy in Swiss mouse at 0.3 mg/kg, ip pretreated for 15 mins followed by haloperidol challenge and measured up to 90 mins; format: functional, organism-based

In the case of `C#CCN1CCC(/C=C/c2ccc(C(C)C)cc2)CC1`, the solubility [1] is reported as “Insoluble”.
In the case of `C#CCN1CCC(CCc2ccccc2)CC1`, the solubility [1] is reported as “Insoluble”.
With `C#CCN1CCC(/C=C\c2ccc(F)cc2)CC1.Cl` the Activity (SH-SY5Y [2]) was “Non-Toxic”, the Activity (Mus musculus [3]) was “Active” and the Activity (Mus musculus [4]) was 9.7. The viability at 24 h, 50 µM [5] was greater than 80%, the Activity (Mus musculus [6]) was 13.4% and the Activity (Mus musculus [7]) was “Toxic”.
In the case of `C#CCN1CCC(/C=C\c2ccc(Cl)cc2)CC1`, the solubility [1] is reported as “Insoluble”.
Molecule `C#CCN1CCC(CCc2ccc(OC)cc2)CC1` has an activity at 100 µM [8] of 62.2%.
`C#CCN1CCC(CCc2ccc(C)cc2)CC1` showed an activity at 100 µM [8] of 68.1%.
`C#CCN1CCC(/C=C/c2ccc(C)cc2)CC1` showed an activity at 100 µM [8] of 57.3%.
With `C#CCN1CCC(/C=C\c2ccccc2)CC1.Cl` the Activity (SH-SY5Y [2]) was “Non-Toxic”, the Activity (Mus musculus [3]) was “inactive” and the viability at 24 h, 50 µM [5] was greater than 80%.
With `COCCc1ccc(OCC(O)CNC(C)C)cc1` (stereo unspecified) [METOPROLOL] the Papp A→B at 20 min, 50 µM [9] was 14 ×10⁻⁶ cm/s.
For `C#CCN(C)CCCOc1ccc(Cl)cc1Cl` [CLORGILINE], the inhibition at 100 µM [10] was 100%.
For `C#CCN1CCCC(CCc2cc(F)c(F)cc2F)C1` (racemic), the activity at 100 µM [8] was 86%.
Molecule `C#CCN1CCC(CCc2ccc(F)cc2)CC1` has an activity at 100 µM [8] of 76.9%.
In the case of `C#CCN1CCC(CCc2ccc(C#N)cc2)CC1.Cl`, the Activity (SH-SY5Y [2]) is reported as “Non-Toxic”, the Activity (SH-SY5Y [11]) is reported as 82% and the viability at 24 h, 50 µM [5] is reported as greater than 80%.
In the case of `C#CCN1CCC(/C=C/c2ccc(C(N)=O)cc2)CC1`, the activity at 100 µM [8] is reported as 64.8%.
With `CN1C(=O)CN=C(c2ccccc2)c2cc(Cl)ccc21` [DIAZEPAM] the “fold change (FC)” value (Mus musculus [12]) was 2.1 and the “fold change (FC)” value (Mus musculus [13]) was 2.4.
With `C#CCN1CCC(/C=C/c2ccc(C(F)(F)F)cc2)CC1` [listing 1 of 2 here] the Drug metabolism [14] was “Metabolite not detected”.
With `C#CCN1CCC(CCc2ccc(C(N)=O)cc2)CC1` the activity at 100 µM [8] was 75.1%.
With `C#CCN1CCCC(CCc2ccc(F)cc2)C1` (racemic) the activity at 100 µM [8] was 93.1%.
For `C#CCN1CCC(/C=C/c2ccc(F)cc2)CC1.Cl`, the Activity (SH-SY5Y [2]) was “Non-Toxic”, the Activity (SH-SY5Y [11]) was 76% and the viability at 24 h, 50 µM [5] was greater than 80%.
With `C#CCN1CCC(/C=C/c2ccc(OC)cc2)CC1` the activity at 100 µM [8] was 56.1%.
`C#CCN1CCC(/C=C\c2ccc(C(N)=O)cc2)CC1` showed an activity at 100 µM [8] of 89.5%.
Molecule `C#CCN1CCC(/C=C/c2ccc(S(C)(=O)=O)cc2)CC1` has an activity at 100 µM [8] of 68.7%.
For `C#CCN1CCC(/C=C\c2ccc(S(C)(=O)=O)cc2)CC1`, the activity at 100 µM [8] was 70.6%.
With `C#CCN1CCC(CCc2ccc(C(C)C)cc2)CC1.Cl` the Activity (SH-SY5Y [2]) was “Non-Toxic”, the Activity (SH-SY5Y [11]) was 82% and the viability at 24 h, 50 µM [5] was greater than 80%. For the same molecule, the “fold change (FC)” value (SH-SY5Y [15]) was 0.68.
For `C#CCN1CCC(CCc2ccc(C(F)(F)F)cc2)CC1` [listing 1 of 2 here], the activity at 100 µM [8] was 62.3%.
With `C#CCN1CCC(/C=C/c2ccc(C#N)cc2)CC1` the solubility [1] was “Insoluble”.
With `C#CCN1CCC(CCc2cccc(C(F)(F)F)c2)CC1` the activity at 100 µM [8] was 71.6%.
Molecule `C#CCN1CCC(CCc2ccc(O)cc2)CC1` has an activity at 100 µM [8] of 67.7%.
In the case of `CN(C)CCCN1c2ccccc2CCc2ccccc21`, the Activity (Mus musculus [16]) is reported as “Active”.
Work on `C#CCN1CCC(/C=C\c2ccc(C)cc2)CC1` yielded an activity at 100 µM [8] of 62.2%.
`C#CCN1CCCC(/C=C/c2ccc(F)cc2)C1` (racemic) showed an activity at 100 µM [8] of 91%.
With `C#CCN1CCC(/C=C/c2ccc(C(F)(F)F)cc2)CC1` [listing 2 of 2 here] the activity at 100 µM [8] was 64.9%.
In the case of `C#CCN1CCC(CCc2ccc(Cl)cc2)CC1`, the activity at 100 µM [8] is reported as 67.7%.
In the case of `C#CCN1CCC(/C=C/c2ccc(Br)cc2)CC1`, the activity at 100 µM [8] is reported as 54.5%.
For `C#CCN1CCC(/C=C\c2ccc(C(F)(F)F)cc2)CC1`, the activity at 100 µM [8] was 80.1%.
Molecule `C#CCN1CCCC(/C=C/c2cc(F)c(F)cc2F)C1` (racemic) has an activity at 100 µM [8] of 102%.
For `C#CCN1CCC(CCc2ccc(C(F)(F)F)cc2)CC1` [listing 2 of 2 here], the Drug metabolism [14] was “Metabolite not detected”, the inhibition (Mus musculus [17]) was “Dose-dependent effect” and the Activity (Mus musculus [18]) was “inactive”.
In the case of `C#CCN1CCC(CCc2ccc(C(C)C)cc2)CC1`, the solubility [1] is reported as “Insoluble”.
In the case of `C#CCN1CCC(CCc2cc(F)c(F)cc2F)CC1`, the activity at 100 µM [8] is reported as 65.6%.
